Source: ChEMBL document CHEMBL4028895, “Structure-Activity Relationships and Biological Characterization of a Novel, Potent, and Serum Stable C-X-C Chemokine Receptor Type 4 (CXCR4) Antagonist” (J Med Chem, 2017)
The source made the active and inactive calls. No cut-off for these calls is given here. Positions of bridges follow the written chain, without caps; N, C: chain ends. Non-standard residues stand in square brackets, D forms with d. Residues, ends and D or L forms follow the SMILES beside them. 2Nal = N[C@@H](Cc1ccc2ccccc2c1)C(=O)O; Pen = CC(C)(S)[C@H](N)C(=O)O

Legend:
[1] = target: T1, C-X-C chemokine receptor type 4 (Homo sapiens, UniProt P61073); assay: Inhibition of anti-CXCR4 PE antibody clone 12G5 binding to CXCR4 in human CCRF-CEM cells preincubated for 30 mins followed by anti-CXCR4 PE antibody clone 12G5 addition measured after 30 mins by flow cytometric method; assay type: cell-based
T1 sequence (P61073 whole entry): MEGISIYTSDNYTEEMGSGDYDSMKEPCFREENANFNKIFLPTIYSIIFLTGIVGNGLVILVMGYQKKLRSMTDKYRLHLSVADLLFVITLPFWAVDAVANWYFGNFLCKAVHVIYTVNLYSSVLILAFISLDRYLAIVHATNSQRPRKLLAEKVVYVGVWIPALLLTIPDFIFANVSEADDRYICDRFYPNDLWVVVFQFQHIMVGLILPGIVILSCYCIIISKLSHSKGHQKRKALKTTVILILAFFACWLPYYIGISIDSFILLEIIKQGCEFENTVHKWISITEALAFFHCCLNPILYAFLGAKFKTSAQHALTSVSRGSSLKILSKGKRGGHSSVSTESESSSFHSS
Outline: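 5×10^5 CCRF-CEM cells (human T leukemia, CXCR4-overexpressing) were preincubated with peptide (10 pM–10 μM) in PBS with 0.2% BSA and 0.1% NaN3 for 30 min at 37 °C, 5% CO2. They were then labeled 30 min with anti-CXCR4 PE antibody (clone 12G5) and read by flow cytometry.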

[2] = target: T1, C-X-C chemokine receptor type 4; settings: 10 nM
[3] = target: T1, C-X-C chemokine receptor type 4; assay: Displacement of [125I]-CXCL12 from CXCR4 in human CCRF-CEM cells after 1 hr by gamma counting method; assay type: cell-based
Outline: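 CCRF-CEM cells suspended in binding buffer (PBS, 5 mM MgCl2, 1 mM CaCl2, 0.25% BSA, pH 7.4) with competitor from 10 pM to 10 μM and 60 pM 125I-CXCL12 (2200 Ci/mmol) tracer. Bound radioactivity counted on a γ counter after 1 h at 4 °C, expressed as percent of total counts. One-site fit gave IC50; mean ± SD of three experiments.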

[4] = target: T1, C-X-C chemokine receptor type 4; settings: 10 nM; remark: listed apart in the source
[5] = target: T1, C-X-C chemokine receptor type 4; settings: 1 to 100 nM
[6] = target: T1, C-X-C chemokine receptor type 4; settings: 10 nM; remark: listed apart in the source
[7] = target: Atypical chemokine receptor 3 (Homo sapiens) (UniProt P25106); assay: Inhibition of anti-CXCR7 APC antibody clone 11G8 binding to CXCR7 in human MCF7 cells at 0.01 to 10 uM preincubated for 30 mins followed by anti-CXCR7 APC antibody clone 11G8 addition measured after 30 mins by flow cytometric method; assay type: cell-based
Chain of Atypical chemokine receptor 3 (Homo sapiens) (P25106 whole entry): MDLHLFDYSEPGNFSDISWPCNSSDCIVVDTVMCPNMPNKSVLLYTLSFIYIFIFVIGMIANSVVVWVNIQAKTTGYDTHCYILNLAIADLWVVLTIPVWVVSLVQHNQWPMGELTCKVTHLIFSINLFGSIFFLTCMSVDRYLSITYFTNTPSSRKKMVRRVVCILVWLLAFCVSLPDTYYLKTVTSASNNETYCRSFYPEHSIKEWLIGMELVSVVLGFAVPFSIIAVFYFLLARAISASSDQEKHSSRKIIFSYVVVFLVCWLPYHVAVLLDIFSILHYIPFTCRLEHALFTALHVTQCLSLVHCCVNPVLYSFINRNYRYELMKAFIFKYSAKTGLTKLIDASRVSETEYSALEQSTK
Outline: (§1)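 Selectivity runs: peptide preincubated 30 min at 37 °C, 5% CO2 in PBS with 0.2% BSA and 0.1% NaN3, then cells labeled with receptor antibody and read by flow cytometry. CXCR3: COLO205 colorectal cells, anti-CXCR3 FITC antibody. CXCR7: MCF-7 breast cells, anti-CXCR7 APC antibody (clone 11G8). Results given as mean ± SD.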

[8] = Metabolic stability in 90% human serum assessed as parent compound remaining at 1 mM measured at 60 mins by ESI-RP-HPLC method; assay type: ADME, cell-free; settings: read-out: Stability
Outline: (§2)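 Peptide water solution (1 mM, 10 μL) mixed with 90 μL human serum, giving 0.1 mM peptide in 90% serum, at 37 °C. Aliquots taken at 0, 15, 30, 60, 90 and 120 min. Proteins precipitated with ACN (0.1% TFA) and spun 12 000 rpm, 15 min, 4 °C. Supernatant run on ESI-RP-HPLC; relative amount from A230 peak integration.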

[9] = target: T2, C-X-C chemokine receptor type 3 (Homo sapiens) (UniProt P49682); assay: Inhibition of anti-CXCR3 FITC antibody clone 1C6/clone 49801 binding to CXCR3 in human COLO205 cells at 0.01 to 10 uM preincubated for 30 mins followed by anti-CXCR3 FITC antibody clone 1C6/clone 49801 addition measured after 30 mins by flow cytometric method; assay type: cell-based; outline: as §1
T2 sequence (whole entry): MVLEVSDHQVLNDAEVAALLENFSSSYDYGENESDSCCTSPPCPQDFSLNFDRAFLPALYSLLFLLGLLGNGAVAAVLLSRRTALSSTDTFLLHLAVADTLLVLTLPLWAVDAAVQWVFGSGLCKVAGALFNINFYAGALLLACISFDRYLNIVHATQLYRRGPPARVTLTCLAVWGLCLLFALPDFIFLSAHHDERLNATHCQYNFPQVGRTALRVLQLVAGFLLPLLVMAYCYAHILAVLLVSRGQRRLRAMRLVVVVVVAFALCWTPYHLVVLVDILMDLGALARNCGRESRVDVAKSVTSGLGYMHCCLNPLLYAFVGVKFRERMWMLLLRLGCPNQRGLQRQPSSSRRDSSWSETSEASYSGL

[10] = Metabolic stability in 90% human serum assessed as parent compound remaining at 1 mM measured at 90 mins by ESI-RP-HPLC method; assay type: ADME, cell-free; settings: read-out: Stability; outline: as §2
[11] = Metabolic stability in 90% human serum assessed as parent compound remaining at 1 mM measured at 30 mins by ESI-RP-HPLC method; assay type: ADME, cell-free; settings: read-out: Stability; outline: as §2
[12] = Metabolic stability in 90% human serum assessed as parent compound remaining at 1 mM measured at 120 mins by ESI-RP-HPLC method; assay type: ADME, cell-free; settings: read-out: Stability; outline: as §2
[13] = Metabolic stability in 90% human serum assessed as parent compound remaining at 1 mM measured at 15 mins by ESI-RP-HPLC method; assay type: ADME, cell-free; settings: read-out: Stability; outline: as §2
[14] = tested on: Serum; assay: Drug level in 90% human serum treated with (4R,7S,10S,13S,16R)-16-((S)-2-((S)-2-amino-5-guanidinopentanamido)propanamido)-7,10-dibenzyl-13-(3-guanidinopropyl)-6,9,12,15-tetraoxo-1,2-dithia-5,8,11,14-tetraazacycloheptadecane-4-carboxylic acid at 1 mM after 15 mins by ESI-RP-HPLC method; assay type: ADME, cell-free; settings: 0.25 h, 1000 µM; outline: as §2
[15] = tested on: Serum; assay: Drug level in 90% human serum treated with (4R,7S,10S,13S,16R)-16-((S)-2-((S)-2-amino-5-guanidinopentanamido)propanamido)-7,10-dibenzyl-13-(3-guanidinopropyl)-6,9,12,15-tetraoxo-1,2-dithia-5,8,11,14-tetraazacycloheptadecane-4-carboxylic acid at 1 mM after 30 mins by ESI-RP-HPLC method; assay type: ADME, cell-free; settings: 0.5 h, 1000 µM; outline: as §2

SMILES: CC(=O)N[C@@H](CCCNC(=N)N)C(=O)N[C@@H](C)C(=O)N[C@H]1C(=O)N[C@@H](CCCNC(=N)N)C(=O)N[C@@H](Cc2ccccc2)C(=O)N[C@@H](Cc2ccccc2)C(=O)N[C@H](C(=O)O)CSSC1(C)C
- IC50 [1]: > 10 µM

SMILES: CC(=O)N[C@@H](CCCNC(=N)N)C(=O)N[C@@H](C)C(=O)N[C@@H]1CSSC(C)(C)[C@@H](C(=O)O)NC(=O)[C@H](Cc2ccccc2)NC(=O)[C@H](Cc2cccc3ccccc23)NC(=O)[C@H](CCCNC(=N)N)NC1=O
- IC50 [1]: 3.69 µM

SMILES: CC(=O)N[C@@H](CCCNC(=N)N)C(=O)N[C@@H](C)C(=O)N[C@@H]1CSSC(C)(C)[C@@H](C(=O)O)NC(=O)[C@H](Cc2ccccc2)NC(=O)[C@H](Cc2ccc3ccccc3c2)NC(=O)[C@H](CCCNC(=N)N)NC1=O
- IC50 [1]: 0.022 µM

SMILES: CC(=O)N[C@@H](CCCNC(=N)N)C(=O)N[C@@H](C)C(=O)N[C@@H]1CSSC(C)(C)[C@@H](C(=O)O)NC(=O)[C@H](Cc2ccc([N+](=O)[O-])cc2)NC(=O)[C@H](Cc2ccccc2)NC(=O)[C@H](CCCNC(=N)N)NC1=O
- IC50 [1]: > 10 µM

SMILES: CC(=O)N[C@@H](CCCNC(=N)N)C(=O)N[C@@H](C)C(=O)N[C@@H]1CSSC(C)(C)[C@@H](C(=O)O)NC(=O)[C@H](Cc2ccccc2)NC(=O)[C@H](Cc2ccc(Cl)cc2)NC(=O)[C@H](CCCNC(=N)N)NC1=O
- IC50 [1]: 0.07 µM

SMILES: CC(=O)N[C@@H](CCCNC(=N)N)C(=O)N[C@@H](C)C(=O)N[C@@H]1CSSC(C)(C)[C@@H](C(=O)O)NC(=O)[C@H](Cc2ccccc2)NC(=O)[C@H](Cc2cnc[nH]2)NC(=O)[C@H](CCCNC(=N)N)NC1=O
- IC50 [1]: > 10 µM

SMILES: CC(=O)N[C@@H](CCCNC(=N)N)C(=O)N[C@@H](C)C(=O)N[C@@H]1CSSC(C)(C)[C@@H](C(=O)O)NC(=O)[C@H](Cc2ccccc2)NC(=O)[C@H](Cc2ccc([N+](=O)[O-])cc2)NC(=O)[C@H](CCCNC(=N)N)NC1=O
- IC50 [1]: 0.21 µM

SMILES: CC(=O)N[C@@H](CCCNC(=N)N)C(=O)N[C@@H](C)C(=O)N[C@@H]1CSSC(C)(C)[C@@H](C(=O)O)NC(=O)[C@H](Cc2cnc[nH]2)NC(=O)[C@H](Cc2ccccc2)NC(=O)[C@H](CCCNC(=N)N)NC1=O
- IC50 [1]: 0.006 µM

SMILES: CC(=O)N[C@@H](CCCNC(=N)N)C(=O)N[C@@H](C)C(=O)N[C@@H]1CSSC(C)(C)[C@@H](C(=O)O)NC(=O)[C@H](Cc2ccc3ccccc3c2)NC(=O)[C@H](Cc2ccccc2)NC(=O)[C@H](CCCNC(=N)N)NC1=O
- IC50 [1]: 1.8 µM

SMILES: CC(=O)N[C@@H](CCCNC(=N)N)C(=O)N[C@@H](C)C(=O)N[C@@H]1CSSC(C)(C)[C@@H](C(=O)O)NC(=O)[C@H](Cc2ccc(O)cc2)NC(=O)[C@H](Cc2ccccc2)NC(=O)[C@H](CCCNC(=N)N)NC1=O
- IC50 [1]: 0.36 µM

SMILES: CC(=O)N[C@@H](CCCNC(=N)N)C(=O)N[C@@H](C)C(=O)N[C@H]1C(=O)N[C@@H](CCCNC(=N)N)C(=O)N[C@@H](Cc2ccccc2)C(=O)N[C@@H](Cc2ccccc2)C(=O)N[C@H](C(=O)O)C(C)(C)SSC1(C)C
- IC50 [1]: 1.53 µM

SMILES: CC(=O)N[C@@H](CCCNC(=N)N)C(=O)N[C@@H](C)C(=O)N[C@@H]1CSSC(C)(C)[C@@H](C(=O)O)NC(=O)[C@H](Cc2ccccc2)NC(=O)[C@H](Cc2ccccc2)NC(=O)[C@H](CCCNC(=N)N)NC1=O
- IC50 [1]: 0.04 µM

SMILES: CC(=O)N[C@@H](CCCNC(=N)N)C(=O)N[C@@H](C)C(=O)N[C@@H]1CSSC(C)(C)[C@@H](C(=O)O)NC(=O)[C@H](Cc2ccccc2)NC(=O)[C@H](Cc2ccc(O)cc2)NC(=O)[C@H](CCCNC(=N)N)NC1=O
- IC50 [1]: 2.14 µM

SMILES: CC(=O)N[C@@H](CCCNC(=N)N)C(=O)N[C@@H](C)C(=O)N[C@@H]1CSSC(C)(C)[C@@H](C(=O)O)NC(=O)[C@H](Cc2cccc3ccccc23)NC(=O)[C@H](Cc2ccccc2)NC(=O)[C@H](CCCNC(=N)N)NC1=O
- IC50 [1]: 0.18 µM

SMILES: CC(=O)N[C@@H](CCCNC(=N)N)C(=O)N[C@@H](C)C(=O)N[C@@H]1CSSC(C)(C)[C@@H](C(=O)O)NC(=O)[C@H](Cc2ccc(Cl)cc2)NC(=O)[C@H](Cc2ccccc2)NC(=O)[C@H](CCCNC(=N)N)NC1=O
- IC50 [1]: 1.25 µM

SMILES: c1cc(CN2CCCNCCNCCCNCC2)ccc1CN1CCCNCCNCCCNCC1
- inhibition [2]: inactive

SMILES: CC(=O)N[C@@H](CCCNC(=N)N)C(=O)N[C@@H](C)C(=O)N[C@@H]1CSSC[C@@H](C(=O)O)NC(=O)[C@H](Cc2ccccc2)NC(=O)[C@H](Cc2ccccc2)NC(=O)[C@H](CCCNC(=N)N)NC1=O (Ac-RA[dC]RFFC-OH; disulfide 3-7)
- IC50 [1]: 0.053 µM
- IC50 [3]: 0.338 µM

SMILES: CC(=O)N[C@@H](CCCNC(=N)N)C(=O)N[C@@H](C)C(=O)N[C@@H]1CSSC(C)(C)[C@@H](C(=O)O)NC(=O)[C@H](Cc2cnc[nH]2)NC(=O)[C@H](Cc2ccc3ccccc3c2)NC(=O)[C@H](CCCNC(=N)N)NC1=O (Ac-RA[dC]R[2Nal]H[Pen]-OH; disulfide 3-7)
- inhibition [4]: Active
- inhibition [5]: Active
- inhibition [6]: inactive
- IC50 [1]: 0.0015 µM
- inhibition [7]: inactive
- remaining at 1 h, 1000 µM [8]: 100%
- inhibition [9]: inactive
- remaining at 1.5 h, 1000 µM [10]: 100%
- remaining at 0.5 h, 1000 µM [11]: 100%
- remaining at 2 h, 1000 µM [12]: 100%
- remaining at 0.25 h, 1000 µM [13]: 100%

SMILES: C[C@H](N)C(=O)N[C@H]1CSSC[C@@H](C(=O)O)NC(=O)[C@H](Cc2ccccc2)NC(=O)[C@H](Cc2ccccc2)NC(=O)[C@H](CCCNC(=N)N)NC1=O (H-ACRFFC-OH; disulfide 2-6)
- Drug metabolism [14]: Metabolite_Detected

SMILES: N=C(N)NCCC[C@@H]1NC(=O)[C@@H](N)CSSC[C@@H](C(=O)O)NC(=O)[C@H](Cc2ccccc2)NC(=O)[C@H](Cc2ccccc2)NC1=O (H-CRFFC-OH; disulfide 1-5)
- Drug metabolism [15]: Metabolite_Detected

SMILES: C[C@H](NC(=O)[C@@H](N)CCCNC(=N)N)C(=O)N[C@H]1CSSC[C@@H](C(=O)O)NC(=O)[C@H](Cc2ccccc2)NC(=O)[C@H](Cc2ccccc2)NC(=O)[C@H](CCCNC(=N)N)NC1=O (H-RACRFFC-OH; disulfide 3-7)
- IC50 [1]: 6.2 µM
- remaining at 1 h, 1000 µM [8]: 0%
- remaining at 1.5 h, 1000 µM [10]: 0%
- remaining at 0.5 h, 1000 µM [11]: 0%
- remaining at 2 h, 1000 µM [12]: 0%
- remaining at 0.25 h, 1000 µM [13]: 67%
